For six molecules, IC50 and inhibition of growth results are on record in ChEMBL document CHEMBL2150962, “Antimicrobial rubrolides from a South African species of Synoicum tunicate” (J Nat Prod, 2012).

The IC50 is the concentration that gives 50% inhibition. A higher IC50 goes with lower potency.

The subject of one experiment is Staphylococcus aureus. The experiment is described as follows: Antimicrobial activity against methicillin-resistant Staphylococcus aureus ATCC BAA-1720. Type of experiment: functional, organism-based.
The subject of experiment [1] is Staphylococcus epidermidis. The experiment is described as follows: Antimicrobial activity against Staphylococcus epidermidis ATCC 35984TCC BAA-1721. It counts as functional, organism-based. Put shortly: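 Microtiter broth dilution; S. epidermidis ATCC 35984 grown in tryptic soy broth, inoculum 5 × 10⁵ cfu/mL, 16 h static incubation at 37 °C. Compound tested over 130 - 0.3 μg/mL. Technical duplicates, biological triplicate; percentage inhibition fitted by nonlinear regression to IC50.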

In a further experiment the test system is Enterococcus faecalis. The experiment is described as follows: Antimicrobial activity against gentamycin- and vancomycin-resistant Enterococcus faecalis ATCC 700802 at 100 ug/ml. It counts as functional. The settings on record: read-out: GI.
Another experiment has as its system Escherichia coli. The experiment is described as follows: Antimicrobial activity against Escherichia coli O157:H7 at 100 ug/ml. Type of experiment: functional. The settings on record: read-out: GI.

In the case of `COc1ccc(/C=C2\OC(=O)C=C2c2ccc(O)cc2)cc1` [RUBROLIDE F], the results for the IC50 (in the experiment with Staphylococcus aureus; in experiment [1]) were 1010 µM and 79 µM, respectively. The inhibition of growth at 100 µg/mL stood at 47% in the experiment on Enterococcus faecalis and 15% in the experiment with Escherichia coli.
In the same order, the values of `COc1ccc(/C=C2\OC(=O)C=C2c2ccc(O)cc2)cc1Br` are 256 µM, 98 µM, 43% and 22%.
On the same counts, the results for `O=C1C=C(c2ccc(O)c(Br)c2)/C(=C/c2ccc(O)c(Br)c2)O1` are 89 µM, 28 µM, 2% and 25%.
On the same counts, the results for `O=C1C=C(c2ccc(O)cc2)/C(=C/c2ccc(O)cc2)O1` [RUBROLIDE E] are 105 µM, 21 µM, 89% and 16%.
With `COc1ccc(/C=C2\OC(=O)C=C2c2ccc(O)c(Br)c2)cc1`, the results for the IC50 (in the experiment with Staphylococcus aureus; in experiment [1]) were 360 µM and 42 µM, respectively. Also, the inhibition of growth at 100 µg/mL with Enterococcus faecalis turned out to be 2%; in the experiment with Escherichia coli, 14%.
Regarding `O=C1C=C(c2ccc(O)c(Br)c2)/C(=C/c2ccc(O)cc2)O1`, the IC50 in the experiment on Staphylococcus aureus was 82 µM; in experiment [1] it was 38 µM. Moreover, the results for the inhibition of growth at 100 µg/mL in the experiment on Enterococcus faecalis and with Escherichia coli were 16% and 0%, respectively.
